Test results published in ChEMBL document CHEMBL4765427, “A low toxic CRM1 degrader: Synthesis and anti-proliferation on MGC803 and HGC27” (Eur J Med Chem, 2020).
Calls of active or inactive are those of the source. No cut-off for these calls is given here.

How the values were obtained:
[1] = target: Cellular tumor antigen p53 (Homo sapiens) (UniProt P04637); test: Induction of p53 cytoplasmic translocation in human MGC-803 cells assessed as increase in p53 bound BCL-XL expression at 5 uM measured after 24 hrs in presence of proteasome inhibitor MG132 by immunoprecipitation method; assay type: cell-based; conditions: filed as modulator, dose 10.0 µM, in the assay text read “at 10 uM” for “at 5 uM”
In short: (§1)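 Cells pretreated with 0.05 μM MG132 for 1 h, then exposed to compound for 24 h. Proteins co-precipitated with anti-p53 antibody and detected by immunoblot.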

[2] = target: Exportin-1 (Homo sapiens) (UniProt O14980); test: Induction of CRM1 degradation in human HGC-27 cells assessed as reduction in CRM1 expression at 5 uM measured after 24 hrs in presence of proteasome inhibitor bortezomib by Western blot analysis; assay type: cell-based
[3] = target: Exportin-1 (Homo sapiens) (UniProt O14980); test: Induction of CRM1 degradation in human MGC-803 cells assessed as reduction in CRM1 expression at 5 uM measured after 24 hrs in presence of proteasome inhibitor bortezomib by Western blot analysis; assay type: cell-based
[4] = target: Exportin-1 (Homo sapiens) (UniProt O14980); test: Induction of CRM1 degradation in human MGC-803 cells assessed as increase in p53 accumulation in nucleus at 10 uM measured after 6 hrs by DAPI staining based immunofluorescence assay; assay type: cell-based
In short: (§2)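 MGC803 cells were exposed to 10 μM compound for 0 or 6 h. They were fixed in 4% paraformaldehyde for 30 min, permeabilized with 0.1% Triton X-100 for 10 min and blocked with 10% goat serum for 30 min. Staining used anti-Ranbp1 or anti-p53 (green) with DAPI nuclei, and nuclear localization was imaged by confocal microscopy.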

[5] = target: Exportin-1 (Homo sapiens) (UniProt O14980); test: Induction of CRM1 degradation in human MGC-803 cells assessed as reduction in CRM1 expression measured after 24 hrs by Western blot analysis; assay type: cell-based
[6] = target: Exportin-1 (Homo sapiens) (UniProt O14980); test: Induction of CRM1 degradation in human MGC-803 cells assessed as reduction in CRM1 expression at 5 uM measured after 24 hrs by Western blot analysis; assay type: cell-based
In short: (§3)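 MGC803 and HGC27 cells were exposed to 5 μM compound for 24 h with or without 0.05 μM MG132. CRM1 protein was measured by Western blot on RIPA lysates, with BCA normalization, SDS-PAGE/PVDF transfer and ECL detection.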

[7] = target: Exportin-1 (Homo sapiens) (UniProt O14980); test: Induction of CRM1 degradation in human HGC-27 cells assessed as reduction in CRM1 expression at 5 uM measured after 24 hrs by Western blot analysis; assay type: cell-based; in short: as §3
[8] = target: Exportin-1 (Homo sapiens) (UniProt O14980); test: Induction of CRM1 degradation in human HGC-27 cells assessed as reduction in CRM1 expression at 5 uM measured after 24 hrs in presence of proteasome inhibitor MG132 by Western blot analysis; assay type: cell-based; in short: as §3
[9] = target: Cellular tumor antigen p53 (Homo sapiens) (UniProt P04637); test: Induction of p53 cytoplasmic translocation in human MGC-803 cells assessed as increase in p53 bound BCL2 expression at 5 uM measured after 24 hrs in presence of proteasome inhibitor MG132 by immunoprecipitation method; assay type: cell-based; conditions: filed as modulator, dose 10.0 µM, in the assay text read “at 10 uM” for “at 5 uM”; in short: as §1
[10] = target: Cellular tumor antigen p53 (Homo sapiens) (UniProt P04637); test: Induction of p53 cytoplasmic translocation in human MGC-803 cells at 5 uM measured after 24 hrs in presence of proteasome inhibitor MG132 by immunoprecipitation method; assay type: cell-based; conditions: filed as modulator, dose 10.0 µM, in the assay text read “at 10 uM” for “at 5 uM”; in short: as §1
[11] = target: Cellular tumor antigen p53 (Homo sapiens) (UniProt P04637); test: Induction of p53 cytoplasmic translocation in human MGC-803 cells at 5 uM measured after 6 hrs in presence of proteasome inhibitor MG132 by DAPI staining based immunofluorescence assay; assay type: cell-based; conditions: filed as modulator, dose 10.0 µM, in the assay text read “at 10 uM” for “at 5 uM”
In short: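 Cells pretreated ±0.05 μM MG132 for 1 h, then compound for 6 h. Fixed in 4% paraformaldehyde for 30 min, permeabilized with 0.1% Triton X-100 for 10 min, blocked with 10% normal goat serum for 30 min. Stained with p53 antibody (green) and DAPI nuclei, imaged by confocal microscopy.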

[12] = target: Exportin-1 (Homo sapiens) (UniProt O14980); test: Induction of CRM1 degradation in human HGC-27 cells assessed as reduction in CRM1 expression measured after 24 hrs by Western blot analysis; assay type: cell-based; conditions: dose 1.25-10 µM
[13] = target: Exportin-1 (Homo sapiens) (UniProt O14980); test: Induction of CRM1 degradation in human MGC-803 cells assessed as reduction in CRM1 expression at 5 uM measured after 24 hrs in presence of proteasome inhibitor MG132 by Western blot analysis; assay type: cell-based; in short: as §3
[14] = target: Cellular tumor antigen p53 (Homo sapiens) (UniProt P04637); test: Induction of p53 cytoplasmic translocation in human MGC-803 cells assessed as increase in p53 bound BCL2 expression at 10 uM measured after 6 hrs in presence of proteasome inhibitor MG132 by DAPI staining based immunofluorescence assay; conditions: filed as modulator
[15] = target: Cellular tumor antigen p53 (Homo sapiens) (UniProt P04637); test: Induction of p53 cytoplasmic translocation in human MGC-803 cells assessed as increase in p53 bound BCL-XL expression at 10 uM measured after 6 hrs in presence of proteasome inhibitor MG132 by DAPI staining based immunofluorescence assay; conditions: filed as modulator
[16] = target: Exportin-1 (Homo sapiens) (UniProt O14980); test: Induction of CRM1 degradation in human MGC-803 cells assessed as increase in Ranbp1 accumulation in nucleus at 10 uM measured after 6 hrs by DAPI staining based immunofluorescence assay; assay type: cell-based; in short: as §2
[17] = tested on: MGC-803; test: Antiproliferative activity against human MGC-803 cells by MTT assay; assay type: functional, cell-based
In short: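 They were seeded at 5×10⁴/well and cultured overnight, then exposed to compound for 24 h. MTT (5 mg/mL solution) was added for 4 h at 37 °C, formazan was dissolved in DMSO, and absorbance was read at 490 nm. Each experiment was run three times.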

Sequence of Cellular tumor antigen p53 (Homo sapiens) (P04637 whole entry, looked up): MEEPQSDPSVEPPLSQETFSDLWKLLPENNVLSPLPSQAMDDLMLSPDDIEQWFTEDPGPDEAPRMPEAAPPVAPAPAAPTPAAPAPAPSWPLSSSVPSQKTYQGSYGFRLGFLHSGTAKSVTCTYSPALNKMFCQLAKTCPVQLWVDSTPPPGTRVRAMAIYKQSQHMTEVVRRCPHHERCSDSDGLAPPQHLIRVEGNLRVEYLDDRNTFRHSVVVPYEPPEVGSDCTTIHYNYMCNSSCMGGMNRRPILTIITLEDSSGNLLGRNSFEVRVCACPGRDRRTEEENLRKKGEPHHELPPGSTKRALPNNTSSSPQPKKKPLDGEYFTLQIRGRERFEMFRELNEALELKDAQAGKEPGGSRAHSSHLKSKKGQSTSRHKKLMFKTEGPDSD
Sequence of Exportin-1 (Homo sapiens) (O14980 whole entry): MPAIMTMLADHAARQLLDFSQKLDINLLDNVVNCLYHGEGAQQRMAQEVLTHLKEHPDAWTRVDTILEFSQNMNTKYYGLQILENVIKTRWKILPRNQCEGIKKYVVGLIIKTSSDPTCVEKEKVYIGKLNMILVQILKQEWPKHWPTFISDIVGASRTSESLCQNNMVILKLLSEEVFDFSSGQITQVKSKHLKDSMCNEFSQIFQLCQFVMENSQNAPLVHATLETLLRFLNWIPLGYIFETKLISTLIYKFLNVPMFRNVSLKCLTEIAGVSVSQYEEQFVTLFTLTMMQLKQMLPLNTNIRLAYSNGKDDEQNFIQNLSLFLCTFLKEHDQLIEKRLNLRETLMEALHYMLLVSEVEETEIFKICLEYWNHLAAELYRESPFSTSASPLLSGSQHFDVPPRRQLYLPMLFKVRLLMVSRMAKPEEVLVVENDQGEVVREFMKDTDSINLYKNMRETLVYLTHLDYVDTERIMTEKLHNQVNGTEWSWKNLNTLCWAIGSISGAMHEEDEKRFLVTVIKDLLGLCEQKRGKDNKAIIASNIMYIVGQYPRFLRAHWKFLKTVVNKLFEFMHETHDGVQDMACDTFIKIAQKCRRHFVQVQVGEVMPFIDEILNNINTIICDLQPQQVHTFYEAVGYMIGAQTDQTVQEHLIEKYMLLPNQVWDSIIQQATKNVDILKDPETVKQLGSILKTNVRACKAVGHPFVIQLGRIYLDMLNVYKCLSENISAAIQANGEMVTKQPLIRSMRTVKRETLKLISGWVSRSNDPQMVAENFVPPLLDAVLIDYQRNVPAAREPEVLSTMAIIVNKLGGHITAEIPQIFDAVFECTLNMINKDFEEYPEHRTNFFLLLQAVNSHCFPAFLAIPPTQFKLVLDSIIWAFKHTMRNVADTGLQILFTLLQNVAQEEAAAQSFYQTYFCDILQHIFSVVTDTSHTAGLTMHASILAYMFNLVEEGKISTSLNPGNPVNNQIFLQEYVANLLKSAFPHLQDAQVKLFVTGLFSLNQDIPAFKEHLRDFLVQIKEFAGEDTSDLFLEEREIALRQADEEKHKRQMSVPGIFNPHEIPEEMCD

Row | Compound | Activity [1] | Activity [2] | Activity [3] | Activity [4] | Activity [5] | Activity [6] | Activity [7] | Activity [8] | Activity [9] | Activity [10] | Activity [11] | Activity [12] | Activity [13] | Activity [14] | Activity [15] | Activity [16] | IC50 [17]
1 | Cc1ccc(C(C)C)c(OC[C@H]2CC=CC(=O)O2)c1 | Active | inactive | inactive | Active | Dose-dependent effect | Active | Active | inactive | Active | Active | Active | Dose-dependent effect | inactive | Active | Active | Active | 
2 | O=c1[nH]cc(F)c(=O)[nH]1 [FLUOROURACIL] |  |  |  |  |  |  |  |  |  |  |  |  |  |  |  |  | 24.8 µM
3 | O=C1C=CC[C@H](COc2ccc3c(c2)OCO3)O1 |  |  |  |  |  |  |  |  |  |  |  |  |  |  |  |  | 12 µM
